Values joined by “and” are separate entries in the source; they are usually repeats but may differ in a detail not shown here. Equal entries are not always repeated.
System: U2OS
Test: Multiplex assay against U2OS
Type: toxicity, cell-based
Details: human
Procedure, shortened: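 Per cents of healthy-nucleus cells form the tubulin, mitochondrial-mass and membrane-permeability phenotype values. Live cells were stained at seeding with Hoechst33342, BioTracker Green Microtubule Cytoskeleton Dye, MitoTracker Red and Annexin V Alexa Fluor 680. After compound addition they were imaged on a CQ1 microscope at 37°C and 5% CO2, and CellPathfinder machine-learning gating split them into Hoechst high-intensity objects or normal cells, normal cells into healthy, pyknosed or fragmented nuclei, and pyknosed cells into mitotic or apoptotic.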

[1] = 12 h, 1 µM, compound concentration 1 uM, replicate 1
[2] = 12 h, 1 µM, compound concentration 1 uM, replicate 2
[3] = 12 h, 10 µM, compound concentration 10 uM, replicate 1
[4] = 12 h, 10 µM, compound concentration 10 uM, replicate 2
[5] = 24 h, 1 µM, compound concentration 1 uM, replicate 1
[6] = 24 h, 1 µM, compound concentration 1 uM, replicate 2
[7] = 24 h, 10 µM, compound concentration 10 uM, replicate 1
[8] = 24 h, 10 µM, compound concentration 10 uM, replicate 2
[9] = 48 h, 1 µM, compound concentration 1 uM, replicate 1
[10] = 48 h, 1 µM, compound concentration 1 uM, replicate 2
[11] = 48 h, 10 µM, compound concentration 10 uM, replicate 1
[12] = 48 h, 10 µM, compound concentration 10 uM, replicate 2

CS(=O)(=O)N1CCCC(NC(=O)[C@H](CCC2CCCCC2)NC(=O)c2ccc(CNc3ncnc4c3nnn4-c3ccccc3)cc2)C1 (some centres not stated) [SR-301]
Population Apoptotic (%) [1]: 27% and 50% and 35%
Population Fragmented Nuclei (%) [1]: 13% and 7%
Population Healthy Nuclei (%) [1]: 74% and 76% and 79%
Population Hoechst High Intensity Objects (%) [1]: 5% and 4% and 3%
Population Membrane Permeable-Phenotype (%) [1]: 7% and 4% and 3%
Population Mitochondria Different-Phenotype (%) [1]: 11% and 9% and 8%
Population Mitotic Cells (%) [1]: 72% and 50% and 64%
Population Normal (%) [1]: 94% and 95% and 96%
Population Pyknosed Nuclei (%) [1]: 12% and 13%
Total Cell Count [1]: 200 and 294 and 192
Population Apoptotic (%) [2]: 25% and 63% and 33%
Population Fragmented Nuclei (%) [2]: 14% and 11%
Population Healthy Nuclei (%) [2]: 81% and 70% and 89%
Population Hoechst High Intensity Objects (%) [2]: 19% and 13%
Population Membrane Permeable-Phenotype (%) [2]: 10% and 2%
Population Mitochondria Different-Phenotype (%) [2]: 20% and 14% and 10%
Population Mitotic Cells (%) [2]: 75% and 36% and 66%
Population Normal (%) [2]: 80% and 86%
Population Tubulin-Different-Phenotype (%) [2]: 21% and 19% and 12%
Total Cell Count [2]: 135 and 58 and 69
Population Apoptotic (%) [3]: 81% and 62% and 53%
Population Fragmented Nuclei (%) [3]: 21% and 23% and 11%
Population Healthy Nuclei (%) [3]: 27% and 44% and 78%
Population Hoechst High Intensity Objects (%) [3]: 10% and 5%
Population Mitochondria Different-Phenotype (%) [3]: 39% and 28% and 22%
Population Mitotic Cells (%) [3]: 18% and 37% and 46%
Population Normal (%) [3]: 89% and 94%
Population Tubulin-Different-Phenotype (%) [3]: 39% and 52% and 28%
Total Cell Count [3]: 202 and 154 and 295
Population Apoptotic (%) [4]: 80% and 75% and 41%
Population Fragmented Nuclei (%) [4]: 39% and 27%
Population Healthy Nuclei (%) [4]: 20% and 25% and 58%
Population Hoechst High Intensity Objects (%) [4]: 4% and 2%
Population Membrane Permeable-Phenotype (%) [4]: 61% and 54% and 30%
Population Mitochondria Different-Phenotype (%) [4]: 66% and 54% and 34%
Population Mitotic Cells (%) [4]: 20% and 25% and 58%
Population Normal (%) [4]: 95% and 97%
Population Pyknosed Nuclei (%) [4]: 39% and 47% and 20%
Population Tubulin-Different-Phenotype (%) [4]: 55% and 54% and 34%
Total Cell Count [4]: 89 and 86 and 105
Population Apoptotic (%) [5]: 47% and 48%
Population Fragmented Nuclei (%) [5]: 10% and 5%
Population Healthy Nuclei (%) [5]: 82% and 75%
Population Hoechst High Intensity Objects (%) [5]: 3% and 0%
Population Membrane Permeable-Phenotype (%) [5]: 5% and 3% and 2%
Population Mitochondria Different-Phenotype (%) [5]: 6% and 8%
Population Mitotic Cells (%) [5]: 52% and 51%
Population Normal (%) [5]: 96% and 99%
Population Pyknosed Nuclei (%) [5]: 14% and 7%
Total Cell Count [5]: 350 and 199 and 225
Population Fragmented Nuclei (%) [6]: 12% and 7%
Population Healthy Nuclei (%) [6]: 78% and 80% and 86%
Population Membrane Permeable-Phenotype (%) [6]: 7% and 6%
Population Mitochondria Different-Phenotype (%) [6]: 20% and 10%
Population Mitotic Cells (%) [6]: 87% and 60% and 55%
Population Normal (%) [6]: 80% and 95%
Population Pyknosed Nuclei (%) [6]: 9% and 12% and 6%
Population Tubulin-Different-Phenotype (%) [6]: 13% and 26% and 14%
Total Cell Count [6]: 148 and 64 and 84
Population Apoptotic (%) [7]: 96% and 87% and 65%
Population Healthy Nuclei (%) [7]: 25% and 39% and 75%
Population Mitochondria Different-Phenotype (%) [7]: 29% and 16% and 13%
Population Normal (%) [7]: 89% and 92% and 96%
Population Pyknosed Nuclei (%) [7]: 39% and 38% and 13%
Population Tubulin-Different-Phenotype (%) [7]: 37% and 63% and 44%
Total Cell Count [7]: 235 and 159 and 307
Population Apoptotic (%) [8]: 91% and 94% and 89%
Population Fragmented Nuclei (%) [8]: 25% and 32% and 19%
Population Hoechst High Intensity Objects (%) [8]: 15% and 21% and 9%
Population Mitotic Cells (%) [8]: 8% and 5% and 10%
Population Normal (%) [8]: 84% and 78% and 90%
Population Pyknosed Nuclei (%) [8]: 49% and 50% and 21%
Total Cell Count [8]: 98 and 89 and 110
Population Apoptotic (%) [9]: 58% and 30%
Population Fragmented Nuclei (%) [9]: 3%
Population Healthy Nuclei (%) [9]: 84% and 87%
Population Hoechst High Intensity Objects (%) [9]: 1% and 0%
Population Membrane Permeable-Phenotype (%) [9]: 2% and 1%
Population Mitochondria Different-Phenotype (%) [9]: 9% and 7%
Population Mitotic Cells (%) [9]: 41% and 69% and 74%
Population Normal (%) [9]: 98% and 99%
Population Pyknosed Nuclei (%) [9]: 7%
Total Cell Count [9]: 208 and 559 and 312
Population Apoptotic (%) [10]: 38% and 21% and 25%
Population Fragmented Nuclei (%) [10]: 4% and 7% and 9%
Population Healthy Nuclei (%) [10]: 83% and 76%
Population Membrane Permeable-Phenotype (%) [10]: 7% and 3%
Population Mitochondria Different-Phenotype (%) [10]: 13% and 8% and 12%
Population Mitotic Cells (%) [10]: 61% and 78% and 75%
Population Normal (%) [10]: 92% and 96% and 85%
Population Pyknosed Nuclei (%) [10]: 12% and 8% and 13%
Total Cell Count [10]: 84 and 114 and 231
Population Apoptotic (%) [11]: 92% and 85% and 62%
Population Mitochondria Different-Phenotype (%) [11]: 17% and 14% and 9%
Population Normal (%) [11]: 89% and 91% and 96%
Population Tubulin-Different-Phenotype (%) [11]: 37% and 75% and 53%
Total Cell Count [11]: 372 and 170 and 387
Population Apoptotic (%) [12]: 96% and 100% and 84%
Population Fragmented Nuclei (%) [12]: 23% and 17% and 12%
Population Healthy Nuclei (%) [12]: 38% and 68%
Population Membrane Permeable-Phenotype (%) [12]: 85% and 44%
Population Mitochondria Different-Phenotype (%) [12]: 81% and 74% and 35%
Population Mitotic Cells (%) [12]: 3% and 0% and 15%
Population Normal (%) [12]: 76% and 80% and 92%
Population Pyknosed Nuclei (%) [12]: 38% and 30% and 19%
Population Tubulin-Different-Phenotype (%) [12]: 81% and 82% and 30%
Total Cell Count [12]: 84 and 107 and 142
